Measured values reported in ChEMBL document CHEMBL5058577, “EUbOPEN Chemogenomics Library 2 (Multiplex)” (2022).

Test system: HEK-293T
Assay: Multiplex assay against HEK293T
Format: toxicity, cell-based
Details: human
Method in brief: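 With compound added, live cells were imaged on a CQ1 microscope at 37°C and 5% CO2; staining with Hoechst33342, BioTracker Green Microtubule Cytoskeleton Dye, MitoTracker Red and Annexin V Alexa Fluor 680 had been done at seeding. The CellPathfinder machine-learning gating scheme split cells into Hoechst high-intensity objects or normal cells, normal cells into healthy, pyknosed or fragmented nuclei, and pyknosed cells into mitotic or apoptotic. The tubulin, mitochondrial-mass and membrane-permeability phenotypes are per cents of healthy-nucleus cells.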

[1] = 12 h, 1 µM, compound concentration 1 uM, replicate 1
[2] = 12 h, 1 µM, compound concentration 1 uM, replicate 2
[3] = 12 h, 10 µM, compound concentration 10 uM, replicate 1
[4] = 12 h, 10 µM, compound concentration 10 uM, replicate 2
[5] = 24 h, 1 µM, compound concentration 1 uM, replicate 1
[6] = 24 h, 1 µM, compound concentration 1 uM, replicate 2
[7] = 24 h, 10 µM, compound concentration 10 uM, replicate 1
[8] = 24 h, 10 µM, compound concentration 10 uM, replicate 2
[9] = 48 h, 1 µM, compound concentration 1 uM, replicate 1
[10] = 48 h, 1 µM, compound concentration 1 uM, replicate 2
[11] = 48 h, 10 µM, compound concentration 10 uM, replicate 1
[12] = 48 h, 10 µM, compound concentration 10 uM, replicate 2

## Nc1nc(CC(=O)Nc2ccc(CCNC[C@H](O)c3ccccc3)cc2)cs1 [MIRABEGRON]
[1]
  Population Apoptotic (%): 22%
  Population Fragmented Nuclei (%): 5%
  Population Healthy Nuclei (%): 84%
  Population Hoechst High Intensity Objects (%): 5%
  Population Membrane Permeable-Phenotype (%): 0%
  Population Mitochondria Different-Phenotype (%): 45%
  Population Mitotic Cells (%): 77%
  Population Normal (%): 94%
  Population Pyknosed Nuclei (%): 10%
  Population Tubulin-Different-Phenotype (%): 19%
  Total Cell Count: 455
[2]
  Population Apoptotic (%): 55%
  Population Fragmented Nuclei (%): 8%
  Population Healthy Nuclei (%): 80%
  Population Mitochondria Different-Phenotype (%): 56%
  Population Mitotic Cells (%): 44%
  Population Pyknosed Nuclei (%): 11%
  Total Cell Count: 332
[3]
  Population Apoptotic (%): 32%
  Population Fragmented Nuclei (%): 5%
  Population Healthy Nuclei (%): 77%
  Population Hoechst High Intensity Objects (%): 7%
  Population Membrane Permeable-Phenotype (%): 0%
  Population Mitochondria Different-Phenotype (%): 51%
  Population Mitotic Cells (%): 67%
  Population Normal (%): 92%
  Population Pyknosed Nuclei (%): 17%
  Population Tubulin-Different-Phenotype (%): 41%
  Total Cell Count: 423
[4]
  Population Apoptotic (%): 44%
  Population Fragmented Nuclei (%): 11%
  Population Healthy Nuclei (%): 74%
  Population Hoechst High Intensity Objects (%): 8%
  Population Mitochondria Different-Phenotype (%): 64%
  Population Mitotic Cells (%): 56%
  Population Normal (%): 91%
  Population Pyknosed Nuclei (%): 14%
  Population Tubulin-Different-Phenotype (%): 29%
  Total Cell Count: 388
[5]
  Population Apoptotic (%): 28%
  Population Fragmented Nuclei (%): 10%
  Population Healthy Nuclei (%): 80%
  Population Hoechst High Intensity Objects (%): 2%
  Population Membrane Permeable-Phenotype (%): 0%
  Population Mitochondria Different-Phenotype (%): 30%
  Population Mitotic Cells (%): 71%
  Population Normal (%): 97%
  Population Pyknosed Nuclei (%): 9%
  Population Tubulin-Different-Phenotype (%): 14%
  Total Cell Count: 635
[6]
  Population Apoptotic (%): 27%
  Population Fragmented Nuclei (%): 8%
  Population Healthy Nuclei (%): 83%
  Population Hoechst High Intensity Objects (%): 3%
  Population Mitochondria Different-Phenotype (%): 41%
  Population Mitotic Cells (%): 72%
  Population Normal (%): 96%
  Population Pyknosed Nuclei (%): 7%
  Population Tubulin-Different-Phenotype (%): 13%
  Total Cell Count: 390
[7]
  Population Apoptotic (%): 31%
  Population Fragmented Nuclei (%): 8%
  Population Healthy Nuclei (%): 77%
  Population Hoechst High Intensity Objects (%): 4%
  Population Membrane Permeable-Phenotype (%): 0%
  Population Mitochondria Different-Phenotype (%): 32%
  Population Mitotic Cells (%): 68%
  Population Normal (%): 95%
  Population Pyknosed Nuclei (%): 13%
  Population Tubulin-Different-Phenotype (%): 23%
  Total Cell Count: 552
[8]
  Population Apoptotic (%): 35%
  Population Fragmented Nuclei (%): 9%
  Population Healthy Nuclei (%): 82%
  Population Hoechst High Intensity Objects (%): 5%
  Population Mitochondria Different-Phenotype (%): 49%
  Population Mitotic Cells (%): 64%
  Population Normal (%): 94%
  Population Pyknosed Nuclei (%): 7%
  Total Cell Count: 524
[9]
  Population Apoptotic (%): 18%
  Population Fragmented Nuclei (%): 13%
  Population Healthy Nuclei (%): 80%
  Population Hoechst High Intensity Objects (%): 1%
  Population Membrane Permeable-Phenotype (%): 1%
  Population Mitochondria Different-Phenotype (%): 14%
  Population Mitotic Cells (%): 81%
  Population Normal (%): 98%
  Population Pyknosed Nuclei (%): 5%
  Population Tubulin-Different-Phenotype (%): 10%
  Total Cell Count: 1141
[10]
  Population Apoptotic (%): 28%
  Population Fragmented Nuclei (%): 17%
  Population Healthy Nuclei (%): 76%
  Population Hoechst High Intensity Objects (%): 0%
  Population Mitochondria Different-Phenotype (%): 21%
  Population Mitotic Cells (%): 71%
  Population Normal (%): 99%
  Total Cell Count: 662
[11]
  Population Apoptotic (%): 26%
  Population Fragmented Nuclei (%): 12%
  Population Healthy Nuclei (%): 78%
  Population Hoechst High Intensity Objects (%): 3%
  Population Membrane Permeable-Phenotype (%): 0%
  Population Mitochondria Different-Phenotype (%): 25%
  Population Mitotic Cells (%): 73%
  Population Normal (%): 96%
  Population Pyknosed Nuclei (%): 8%
  Population Tubulin-Different-Phenotype (%): 16%
  Total Cell Count: 818
[12]
  Population Apoptotic (%): 28%
  Population Healthy Nuclei (%): 80%
  Population Hoechst High Intensity Objects (%): 2%
  Population Mitochondria Different-Phenotype (%): 30%
  Population Mitotic Cells (%): 71%
  Population Normal (%): 97%
  Population Pyknosed Nuclei (%): 6%
  Population Tubulin-Different-Phenotype (%): 15%
  Total Cell Count: 750

## Cc1cc(-c2ccc3c(c2)CC[C@H]3N2CC3(CCN(C(=O)Cc4cn5cc(C)sc5n4)CC3)C2)ncn1 [PF-5190457]
[1]
  Population Apoptotic (%): 36%
  Population Fragmented Nuclei (%): 5%
  Population Healthy Nuclei (%): 83%
  Population Hoechst High Intensity Objects (%): 5%
  Population Membrane Permeable-Phenotype (%): 0%
  Population Mitochondria Different-Phenotype (%): 40%
  Population Mitotic Cells (%): 63%
  Population Normal (%): 94%
  Population Pyknosed Nuclei (%): 11%
  Population Tubulin-Different-Phenotype (%): 25%
  Total Cell Count: 418
[2]
  Population Apoptotic (%): 47%
  Population Fragmented Nuclei (%): 8%
  Population Healthy Nuclei (%): 72%
  Population Hoechst High Intensity Objects (%): 10%
  Population Mitochondria Different-Phenotype (%): 53%
  Population Mitotic Cells (%): 52%
  Population Normal (%): 89%
  Population Pyknosed Nuclei (%): 19%
  Population Tubulin-Different-Phenotype (%): 22%
  Total Cell Count: 258
[3]
  Population Apoptotic (%): 40%
  Population Fragmented Nuclei (%): 9%
  Population Healthy Nuclei (%): 75%
  Population Hoechst High Intensity Objects (%): 11%
  Population Membrane Permeable-Phenotype (%): 0%
  Population Mitochondria Different-Phenotype (%): 53%
  Population Mitotic Cells (%): 60%
  Population Normal (%): 88%
  Population Pyknosed Nuclei (%): 14%
  Population Tubulin-Different-Phenotype (%): 37%
  Total Cell Count: 455
[4]
  Population Apoptotic (%): 54%
  Population Fragmented Nuclei (%): 3%
  Population Healthy Nuclei (%): 80%
  Population Hoechst High Intensity Objects (%): 8%
  Population Mitochondria Different-Phenotype (%): 70%
  Population Mitotic Cells (%): 45%
  Population Normal (%): 91%
  Population Pyknosed Nuclei (%): 16%
  Population Tubulin-Different-Phenotype (%): 40%
  Total Cell Count: 322
[5]
  Population Apoptotic (%): 21%
  Population Fragmented Nuclei (%): 8%
  Population Healthy Nuclei (%): 77%
  Population Hoechst High Intensity Objects (%): 2%
  Population Membrane Permeable-Phenotype (%): 0%
  Population Mitochondria Different-Phenotype (%): 24%
  Population Mitotic Cells (%): 78%
  Population Normal (%): 97%
  Population Pyknosed Nuclei (%): 13%
  Population Tubulin-Different-Phenotype (%): 16%
  Total Cell Count: 549
[6]
  Population Apoptotic (%): 45%
  Population Fragmented Nuclei (%): 11%
  Population Healthy Nuclei (%): 78%
  Population Hoechst High Intensity Objects (%): 7%
  Population Membrane Permeable-Phenotype (%): 1%
  Population Mitochondria Different-Phenotype (%): 35%
  Population Mitotic Cells (%): 54%
  Population Normal (%): 92%
  Population Pyknosed Nuclei (%): 9%
  Population Tubulin-Different-Phenotype (%): 11%
  Total Cell Count: 352
[7]
  Population Apoptotic (%): 25%
  Population Fragmented Nuclei (%): 10%
  Population Healthy Nuclei (%): 75%
  Population Hoechst High Intensity Objects (%): 5%
  Population Membrane Permeable-Phenotype (%): 1%
  Population Mitochondria Different-Phenotype (%): 28%
  Population Mitotic Cells (%): 74%
  Population Normal (%): 94%
  Population Pyknosed Nuclei (%): 14%
  Population Tubulin-Different-Phenotype (%): 30%
  Total Cell Count: 638
[8]
  Population Apoptotic (%): 36%
  Population Fragmented Nuclei (%): 5%
  Population Healthy Nuclei (%): 81%
  Population Hoechst High Intensity Objects (%): 6%
  Population Membrane Permeable-Phenotype (%): 0%
  Population Mitochondria Different-Phenotype (%): 51%
  Population Mitotic Cells (%): 63%
  Population Normal (%): 93%
  Population Pyknosed Nuclei (%): 13%
  Population Tubulin-Different-Phenotype (%): 23%
  Total Cell Count: 425
[9]
  Population Apoptotic (%): 25%
  Population Fragmented Nuclei (%): 14%
  Population Healthy Nuclei (%): 79%
  Population Hoechst High Intensity Objects (%): 1%
  Population Membrane Permeable-Phenotype (%): 1%
  Population Mitochondria Different-Phenotype (%): 18%
  Population Mitotic Cells (%): 74%
  Population Normal (%): 98%
  Population Pyknosed Nuclei (%): 5%
  Population Tubulin-Different-Phenotype (%): 9%
  Total Cell Count: 873
[10]
  Population Apoptotic (%): 39%
  Population Fragmented Nuclei (%): 12%
  Population Healthy Nuclei (%): 80%
  Population Hoechst High Intensity Objects (%): 3%
  Population Mitochondria Different-Phenotype (%): 21%
  Population Mitotic Cells (%): 60%
  Population Normal (%): 96%
  Population Pyknosed Nuclei (%): 6%
  Population Tubulin-Different-Phenotype (%): 10%
  Total Cell Count: 531
[11]
  Population Apoptotic (%): 24%
  Population Fragmented Nuclei (%): 14%
  Population Healthy Nuclei (%): 77%
  Population Hoechst High Intensity Objects (%): 2%
  Population Membrane Permeable-Phenotype (%): 0%
  Population Mitochondria Different-Phenotype (%): 27%
  Population Mitotic Cells (%): 76%
  Population Normal (%): 97%
  Population Pyknosed Nuclei (%): 8%
  Population Tubulin-Different-Phenotype (%): 20%
  Total Cell Count: 927
[12]
  Population Apoptotic (%): 46%
  Population Fragmented Nuclei (%): 13%
  Population Healthy Nuclei (%): 78%
  Population Hoechst High Intensity Objects (%): 4%
  Population Mitochondria Different-Phenotype (%): 32%
  Population Mitotic Cells (%): 53%
  Population Normal (%): 95%
  Total Cell Count: 520
